Test results taken from ChEMBL document CHEMBL4808167, “Design, Synthesis, and Evaluation of Small Molecule Gαq/11 Protein Inhibitors for the Treatment of Uveal Melanoma” (J Med Chem, 2021).
pIC50: −log10 of the molar value. Active and inactive are the calls of the source. No cut-off for these calls is given here.

Experiments:
[1] = (§1) Antiproliferative activity against human MP41 cells assessed as inhibition of cell growth after 72 hrs by CCK8 assay; type: functional, cell-based; conditions: MP41, 72 h
Procedure, shortened: (§2)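 92.1 or MP41 cells in RPMI-1640 with 10% FBS were seeded at 3 × 10³ cells/well. Exposed to serial concentrations for 72 h at 37 °C, 5% CO₂. CCK-8 added for 1−4 h, absorbance read at 450 nm. IC₅₀ from concentration−response curve fit, mean ± SD.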

MP41 [2] = experiment: as §1; type: functional, cell-based; procedure, shortened: as §2
[3] = Induction of apoptosis in human 921 cells assessed as necrotic cells at 5 uM after 48 hrs by Annexin-V-FITC/propidium iodide staining based flow cytometry (reference value: 0.26%); type: functional
[4] = Induction of apoptosis in human 921 cells assessed as late apoptotic cells at 15 uM after 48 hrs by Annexin-V-FITC/propidium iodide staining based flow cytometry (reference value: 2.52%); type: functional
MP41 [5] = experiment: Inhibition of cell migration in human MP41 cells at 15 uM incubated for 48 hrs by transwell migration assay; type: functional, cell-based
Procedure, shortened: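 Transwell migration: 92.1 and MP41 cells (RPMI-1640, 10% FBS) seeded 1 × 10⁴/well in upper chamber in serum-free medium, 20% FBS medium below; overnight at 37 °C, then compound for 48 h. Non-migrated cells swabbed off; lower cells crystal violet-stained 30 min, counted by light microscopy. Mean SD of three independent experiments.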

[6] = Tmax in ICR mouse at 10 mg/kg, iv measured upto 24 hrs by LC-MS/MS analysis; type: ADME, organism-based; conditions: in vivo
Procedure, shortened: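 Single-dose PK in male ICR mice (n = 6): 10 mg/kg iv or 30 mg/kg po, vehicle 5% DMSO/95% saline. Blood (30 μL) by catheter at 0, 5, 15, 30 min and 1, 2, 4, 6, 8, 24 h; plasma by centrifugation, stored −80 °C, measured by LC–MS/MS. Parameters from noncompartmental analysis, mean SD.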

[7] = Cmax in ICR mouse at 30 mg/kg, po measured upto 24 hrs by LC-MS/MS analysis; type: ADME, organism-based; design: route oral, dose 30 mg/kg, time <=24; conditions: in vivo
Procedure, shortened: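 Single dose in male ICR mice, 10 mg/kg iv or 30 mg/kg po, dissolved in 5% DMSO/95% saline. Blood drawn by catheter at 0, 5, 15, 30 min and 1, 2, 4, 6, 8, 24 h. Plasma spun 6800g 6 min at 2−8 °C, stored −80 °C, quantified by LC−MS/MS. Noncompartmental parameters, mean ± SD, n = 6.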

SMILES: CC[C@@H](C)[C@H](N)C(=O)N1CCn2cc(-c3ccccc3)nc2[C@@H]1CC1CCCCC1
- pIC50 [1]: 4.61
- Activity (MP41 [2]): Dose-Dependent Effect
- Activity [3]: 0.43%
- Activity [4]: 6.99%
- inhibition (MP41 [5]): Active
- Tmax [6]: 4.8 min
- Cmax [7]: 2890 ng/mL
